ChEMBL document CHEMBL4177600, “Identification of novel PI3K inhibitors through a scaffold hopping strategy” (Bioorg Med Chem Lett, 2017)
pKi: −log10 of the molar value. Converted amounts (≈) assume the structure as drawn.

Assays:
[1] = target: Platelet-derived growth factor receptor alpha (Homo sapiens) (UniProt P16234); experiment: Inhibition of recombinant human N-terminal GST/His6-tagged PDGFRalpha (Q551 to L1089 residues) expressed in Sf9 insect cells at 1 uM using TRK-C-derived peptide as substrate by filter binding method relative to control
Procedure, shortened: (§1)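 Single-point screen at 1 µM in a 24-kinase panel run externally; each value is the average of two independent data points. The detailed assay conditions are given only on the provider's site.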

[2] = target: T1, 3-phosphoinositide-dependent protein kinase 1 (Homo sapiens) (UniProt O15530); experiment: Inhibition of recombinant human N-terminal His6-tagged PDK1 (M1 to M460 residues) expressed in Sf9 insect cells at 1 uM using LRRWSLG as substrate by filter binding method relative to control; procedure, shortened: as §1
T1 sequence (whole entry): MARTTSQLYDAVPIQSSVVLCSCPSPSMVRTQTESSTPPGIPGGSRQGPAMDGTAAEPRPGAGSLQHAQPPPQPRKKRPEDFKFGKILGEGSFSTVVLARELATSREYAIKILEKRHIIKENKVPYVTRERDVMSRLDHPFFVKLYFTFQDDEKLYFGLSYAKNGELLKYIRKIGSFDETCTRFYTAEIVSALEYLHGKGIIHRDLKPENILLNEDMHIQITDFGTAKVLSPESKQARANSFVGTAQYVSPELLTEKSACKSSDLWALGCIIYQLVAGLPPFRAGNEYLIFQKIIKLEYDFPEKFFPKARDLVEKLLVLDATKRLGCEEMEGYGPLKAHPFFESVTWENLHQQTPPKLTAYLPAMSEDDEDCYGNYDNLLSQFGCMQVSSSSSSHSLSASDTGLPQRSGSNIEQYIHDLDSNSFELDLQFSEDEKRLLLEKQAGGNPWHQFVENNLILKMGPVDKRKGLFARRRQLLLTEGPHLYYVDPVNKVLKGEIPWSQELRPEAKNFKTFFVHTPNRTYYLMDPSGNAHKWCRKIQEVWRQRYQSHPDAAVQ

[3] = Permeability of the compound at 300 uL after 5 hrs by PAMPA; format: ADME; settings: read-out: permeability
Procedure, shortened: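 Pre-coated PAMPA plates with a tri-layer phospholipid membrane. Donor held compound in PBS at the highest concentration soluble in PBS; acceptor was PBS. Incubated 5 h at room temperature, with propranolol and sorafenib (10 µM) as high and low permeability controls. Donor and acceptor concentrations measured by LC-MS/MS; Pe (10^-6 cm/s) calculated from acceptor/equilibrium concentrations, 0.3 cm² area and well volumes.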

[4] = target: PI3-kinase p110-delta/p85-alpha (Homo sapiens, UniProt O00329); experiment: Inhibition of recombinant human full-length N-terminal His6-tagged p110delta/human full-length p85alpha expressed in baculovirus infected Sf21 insect cells using PIP2 as substrate by HTRF assay; settings: read-out: Ki(app)
[5] = target: CDK8/Cyclin C (Homo sapiens) (UniProt P49336+P24863); experiment: Inhibition of recombinant human N-terminal GST/HIS6-tagged CDK8 (M1 to Y463 residues)/human N-terminal His6-tagged Cyclin C (M1 to S283 residues) expressed in Sf9 insect cells at 1 uM using RBER-IRStide as substrate by fliter binding assay relative to control
Procedure, shortened: (§2)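 Kinase panel of 24 enzymes, each tested at 1 µM; percent inhibition reported as the average of two independent data points.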

[6] = target: Focal adhesion kinase 1 (Homo sapiens) (UniProt Q05397); experiment: Inhibition of human FAK at 1 uM relative to control; procedure, shortened: as §2
CYP1A2 = target: T2, CYP1A2 (Homo sapiens, UniProt P05177); experiment: Inhibition of CYP1A2 (unknown origin) at 10 uM relative to control; format: ADME
T2 sequence (P05177 whole entry): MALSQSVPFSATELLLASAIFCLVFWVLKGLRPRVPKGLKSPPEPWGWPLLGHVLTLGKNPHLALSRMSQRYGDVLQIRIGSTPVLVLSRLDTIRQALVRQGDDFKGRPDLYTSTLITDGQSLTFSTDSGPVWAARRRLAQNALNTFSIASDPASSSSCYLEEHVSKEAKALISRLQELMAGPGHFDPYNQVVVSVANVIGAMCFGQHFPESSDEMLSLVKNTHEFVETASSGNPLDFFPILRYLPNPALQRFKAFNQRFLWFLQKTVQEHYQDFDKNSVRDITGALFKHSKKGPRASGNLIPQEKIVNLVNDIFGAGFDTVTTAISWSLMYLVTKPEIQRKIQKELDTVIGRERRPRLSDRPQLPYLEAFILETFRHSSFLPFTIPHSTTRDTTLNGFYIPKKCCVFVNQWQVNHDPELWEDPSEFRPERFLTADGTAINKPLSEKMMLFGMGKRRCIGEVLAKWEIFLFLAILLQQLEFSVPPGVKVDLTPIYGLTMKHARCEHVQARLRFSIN
Procedure, shortened: (§3)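 CYP1A2, 2C9, 2C19, 2D6 and 3A4 inhibition measured at 10 µM test compound in duplicate; percent inhibition reported.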

CYP2C19 = CYP2C19 (Homo sapiens, UniProt P33261); experiment: Inhibition of CYP2C19 (unknown origin) at 10 uM relative to control; format: ADME; procedure, shortened: as §3
[7] = target: Casein kinase I isoform alpha (Homo sapiens) (UniProt P48729); experiment: Inhibition of recombinant human N-terminal GST/HIS6-tagged CK1alpha (M1 to F365 residues) expressed in Sf9 insect cells at 1 uM using casein as substrate by fliter binding assay relative to control; procedure, shortened: as §2
CYP2D6 = CYP2D6 (Homo sapiens, UniProt P10635); experiment: Inhibition of CYP2D6 (unknown origin) at 10 uM relative to control; format: ADME; procedure, shortened: as §3
[8] = target: Tyrosine-protein kinase JAK2 (Homo sapiens) (UniProt O60674); experiment: Inhibition of recombinant human N-terminal GST/His6-tagged JAK2 (P717 to G1132 residues) expressed in Sf9 insect cells at 1 uM using TRK-C-derived peptide as substrate by filter binding method relative to control; procedure, shortened: as §2
[9] = tested on: Serine/threonine-protein kinase B-raf (Homo sapiens), P15056 [V600E]; experiment: Inhibition of recombinant human N-terminal GST/HIS6-tagged BRAF V600E mutant (Q417 to H766 residues) expressed in Sf9 insect cells at 1 uM using MEK1-KM as substrate by fliter binding assay relative to control; procedure, shortened: as §2
[10] = Kinetic solubility of the compound in phosphate buffered saline at pH 7.4 at 1 to 2 mg measured after 24 hrs by HPLC analysis; format: physicochemical; settings: read-out: Kinetic_solubility
Procedure, shortened: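 Solid compound (1–2 mg) in 1 mL PBS, pH 7.4, inverted in test tubes for 24 h. Samples centrifuged, supernatant analysed by HPLC with diode-array detection, with peak area compared to a standard of known concentration. LC-MS/MS used when UV signal was too low or the chromophore poor. Reported in µM.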

Sequence of Casein kinase I isoform alpha (Homo sapiens) (P48729 2-337 limits assumed): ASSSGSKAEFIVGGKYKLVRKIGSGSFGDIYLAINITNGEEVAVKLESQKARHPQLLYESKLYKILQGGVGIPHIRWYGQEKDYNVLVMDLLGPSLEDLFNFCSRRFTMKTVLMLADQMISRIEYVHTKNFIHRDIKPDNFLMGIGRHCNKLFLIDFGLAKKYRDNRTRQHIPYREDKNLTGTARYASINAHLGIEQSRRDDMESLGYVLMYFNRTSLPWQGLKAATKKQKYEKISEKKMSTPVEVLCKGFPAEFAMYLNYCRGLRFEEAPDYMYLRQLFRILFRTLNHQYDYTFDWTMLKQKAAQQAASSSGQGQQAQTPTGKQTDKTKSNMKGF
Sequence of CYP2D6 (P10635 whole entry, the tested form may be a part): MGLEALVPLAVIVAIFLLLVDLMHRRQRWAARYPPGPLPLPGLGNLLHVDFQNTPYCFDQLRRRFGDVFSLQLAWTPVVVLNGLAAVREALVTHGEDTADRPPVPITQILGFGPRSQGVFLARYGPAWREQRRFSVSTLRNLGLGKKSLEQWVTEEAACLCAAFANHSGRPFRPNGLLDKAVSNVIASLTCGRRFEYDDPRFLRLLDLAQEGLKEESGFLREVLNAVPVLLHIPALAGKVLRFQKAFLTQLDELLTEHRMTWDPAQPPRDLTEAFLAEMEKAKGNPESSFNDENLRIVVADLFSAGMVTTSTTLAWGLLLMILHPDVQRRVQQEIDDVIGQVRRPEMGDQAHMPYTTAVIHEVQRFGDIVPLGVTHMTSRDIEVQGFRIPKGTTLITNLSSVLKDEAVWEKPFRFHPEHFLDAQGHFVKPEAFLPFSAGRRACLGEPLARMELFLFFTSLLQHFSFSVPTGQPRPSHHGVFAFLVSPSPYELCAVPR
Sequence of PI3-kinase p110-delta/p85-alpha (P27986 whole entry, the tested form may be a part): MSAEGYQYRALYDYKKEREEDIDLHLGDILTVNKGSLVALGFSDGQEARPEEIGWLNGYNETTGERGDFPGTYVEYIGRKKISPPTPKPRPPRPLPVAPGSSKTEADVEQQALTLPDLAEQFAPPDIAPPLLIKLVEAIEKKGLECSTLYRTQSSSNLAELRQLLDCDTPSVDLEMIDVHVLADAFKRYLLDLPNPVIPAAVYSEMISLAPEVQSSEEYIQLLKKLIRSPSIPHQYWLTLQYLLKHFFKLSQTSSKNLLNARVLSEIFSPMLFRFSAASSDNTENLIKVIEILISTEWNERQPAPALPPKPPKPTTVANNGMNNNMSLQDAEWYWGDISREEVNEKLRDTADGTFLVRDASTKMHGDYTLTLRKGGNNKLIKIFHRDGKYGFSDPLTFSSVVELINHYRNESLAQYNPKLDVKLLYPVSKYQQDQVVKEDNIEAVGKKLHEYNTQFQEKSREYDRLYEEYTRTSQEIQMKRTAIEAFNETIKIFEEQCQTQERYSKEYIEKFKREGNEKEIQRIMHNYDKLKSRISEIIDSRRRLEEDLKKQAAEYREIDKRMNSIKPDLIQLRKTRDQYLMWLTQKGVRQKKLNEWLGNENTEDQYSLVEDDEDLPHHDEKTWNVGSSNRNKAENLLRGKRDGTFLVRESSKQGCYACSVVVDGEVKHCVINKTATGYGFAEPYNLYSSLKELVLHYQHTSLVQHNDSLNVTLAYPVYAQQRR
Sequence of PI3-kinase p110-delta/p85-alpha (O00329 whole entry, the tested form may be a part): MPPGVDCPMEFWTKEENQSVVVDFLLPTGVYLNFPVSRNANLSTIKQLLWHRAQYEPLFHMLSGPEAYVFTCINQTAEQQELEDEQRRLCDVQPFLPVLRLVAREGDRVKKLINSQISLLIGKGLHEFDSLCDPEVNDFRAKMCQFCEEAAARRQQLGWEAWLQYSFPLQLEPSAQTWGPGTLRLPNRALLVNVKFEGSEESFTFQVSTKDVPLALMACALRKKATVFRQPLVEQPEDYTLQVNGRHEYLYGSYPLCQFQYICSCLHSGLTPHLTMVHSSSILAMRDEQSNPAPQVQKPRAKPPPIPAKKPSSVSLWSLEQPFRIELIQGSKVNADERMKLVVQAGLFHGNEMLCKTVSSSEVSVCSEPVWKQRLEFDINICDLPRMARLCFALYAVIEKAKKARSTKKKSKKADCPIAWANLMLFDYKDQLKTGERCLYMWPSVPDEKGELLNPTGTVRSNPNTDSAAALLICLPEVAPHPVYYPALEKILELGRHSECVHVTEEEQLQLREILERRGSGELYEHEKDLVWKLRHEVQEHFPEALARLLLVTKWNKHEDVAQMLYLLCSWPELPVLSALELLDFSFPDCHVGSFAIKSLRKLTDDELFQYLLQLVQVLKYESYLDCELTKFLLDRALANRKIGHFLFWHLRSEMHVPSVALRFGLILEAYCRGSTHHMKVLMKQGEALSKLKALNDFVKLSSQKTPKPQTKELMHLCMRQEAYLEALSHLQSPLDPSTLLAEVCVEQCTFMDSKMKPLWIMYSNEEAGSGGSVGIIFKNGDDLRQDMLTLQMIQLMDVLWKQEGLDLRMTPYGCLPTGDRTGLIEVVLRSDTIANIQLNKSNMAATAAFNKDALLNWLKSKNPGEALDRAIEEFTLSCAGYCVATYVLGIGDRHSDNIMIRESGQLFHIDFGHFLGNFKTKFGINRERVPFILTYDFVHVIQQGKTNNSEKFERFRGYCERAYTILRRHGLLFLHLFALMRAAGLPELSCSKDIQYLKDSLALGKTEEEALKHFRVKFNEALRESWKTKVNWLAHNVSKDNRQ
Sequence of Tyrosine-protein kinase JAK2 (Homo sapiens) (O60674 whole entry, the tested form may be a part): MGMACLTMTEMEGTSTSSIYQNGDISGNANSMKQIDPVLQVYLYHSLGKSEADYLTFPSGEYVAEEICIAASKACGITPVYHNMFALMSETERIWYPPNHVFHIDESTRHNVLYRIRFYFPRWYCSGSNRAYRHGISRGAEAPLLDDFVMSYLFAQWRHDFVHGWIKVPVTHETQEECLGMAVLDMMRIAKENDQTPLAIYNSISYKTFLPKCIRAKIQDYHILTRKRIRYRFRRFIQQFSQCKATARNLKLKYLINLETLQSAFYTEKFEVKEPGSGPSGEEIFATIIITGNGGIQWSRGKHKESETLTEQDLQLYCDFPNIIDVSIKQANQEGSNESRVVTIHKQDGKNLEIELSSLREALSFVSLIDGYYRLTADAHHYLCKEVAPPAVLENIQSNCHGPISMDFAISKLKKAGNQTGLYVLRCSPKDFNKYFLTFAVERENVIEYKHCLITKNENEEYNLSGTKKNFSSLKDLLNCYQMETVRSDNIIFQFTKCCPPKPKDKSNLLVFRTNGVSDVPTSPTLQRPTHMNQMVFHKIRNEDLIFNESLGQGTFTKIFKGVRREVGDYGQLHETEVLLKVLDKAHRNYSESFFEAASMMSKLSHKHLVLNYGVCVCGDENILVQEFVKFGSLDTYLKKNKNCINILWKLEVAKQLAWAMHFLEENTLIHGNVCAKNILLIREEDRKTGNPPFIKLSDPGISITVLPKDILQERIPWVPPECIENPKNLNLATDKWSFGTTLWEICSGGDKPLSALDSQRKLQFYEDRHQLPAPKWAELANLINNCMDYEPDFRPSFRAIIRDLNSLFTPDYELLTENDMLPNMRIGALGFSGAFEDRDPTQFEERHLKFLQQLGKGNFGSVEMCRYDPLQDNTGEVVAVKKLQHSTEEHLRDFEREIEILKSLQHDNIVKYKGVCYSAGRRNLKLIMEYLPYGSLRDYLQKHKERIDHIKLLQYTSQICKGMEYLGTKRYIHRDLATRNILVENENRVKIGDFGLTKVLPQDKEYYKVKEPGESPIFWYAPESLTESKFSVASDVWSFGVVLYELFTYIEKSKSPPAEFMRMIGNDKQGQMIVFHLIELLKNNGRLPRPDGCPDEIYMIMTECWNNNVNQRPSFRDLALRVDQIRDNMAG
Sequence of Serine/threonine-protein kinase B-raf (Homo sapiens), P15056 [V600E] (P15056 whole entry V600E, the tested form may be a part): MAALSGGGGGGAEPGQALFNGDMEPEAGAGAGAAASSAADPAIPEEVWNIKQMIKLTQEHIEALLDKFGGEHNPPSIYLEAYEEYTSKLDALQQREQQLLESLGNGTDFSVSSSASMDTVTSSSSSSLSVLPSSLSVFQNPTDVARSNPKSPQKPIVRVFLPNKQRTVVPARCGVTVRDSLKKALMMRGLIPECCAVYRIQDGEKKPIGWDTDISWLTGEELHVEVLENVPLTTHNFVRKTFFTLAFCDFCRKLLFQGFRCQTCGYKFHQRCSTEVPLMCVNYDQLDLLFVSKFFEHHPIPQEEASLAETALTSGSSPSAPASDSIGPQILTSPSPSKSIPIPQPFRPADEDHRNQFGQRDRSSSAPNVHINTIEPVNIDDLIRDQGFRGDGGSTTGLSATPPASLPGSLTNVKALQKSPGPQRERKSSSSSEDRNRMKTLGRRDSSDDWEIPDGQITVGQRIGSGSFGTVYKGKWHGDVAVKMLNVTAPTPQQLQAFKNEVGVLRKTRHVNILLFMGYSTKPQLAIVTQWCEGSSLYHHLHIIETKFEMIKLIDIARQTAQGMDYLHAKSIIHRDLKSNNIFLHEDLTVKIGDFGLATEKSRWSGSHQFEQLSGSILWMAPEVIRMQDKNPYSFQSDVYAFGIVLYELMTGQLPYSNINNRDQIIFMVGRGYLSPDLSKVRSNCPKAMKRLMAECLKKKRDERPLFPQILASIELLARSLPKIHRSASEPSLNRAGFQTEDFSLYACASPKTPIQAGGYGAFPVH
Sequence of CYP2C19 (P33261 whole entry, the tested form may be a part, canonical isoform): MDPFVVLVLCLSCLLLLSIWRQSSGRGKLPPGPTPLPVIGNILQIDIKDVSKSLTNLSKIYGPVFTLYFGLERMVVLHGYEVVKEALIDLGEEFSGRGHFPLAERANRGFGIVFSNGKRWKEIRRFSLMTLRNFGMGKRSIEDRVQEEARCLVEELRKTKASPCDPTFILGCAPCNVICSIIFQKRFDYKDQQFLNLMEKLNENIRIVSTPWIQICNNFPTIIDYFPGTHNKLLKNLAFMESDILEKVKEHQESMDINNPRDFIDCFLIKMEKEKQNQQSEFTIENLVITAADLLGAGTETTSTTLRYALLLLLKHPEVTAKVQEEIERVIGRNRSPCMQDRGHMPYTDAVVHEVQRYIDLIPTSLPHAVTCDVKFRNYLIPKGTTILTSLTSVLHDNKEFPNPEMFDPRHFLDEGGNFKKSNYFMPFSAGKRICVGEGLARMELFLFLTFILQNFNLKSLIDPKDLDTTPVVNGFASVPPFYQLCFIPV

| inhibition [1] [%] | inhibition [2] [%] | Papp at 5 h [3] [×10⁻⁶ cm/s] | pKi [4] | inhibition [5] [%] | inhibition [6] [%] | inhibition at 10 µM (CYP1A2) [%] | inhibition at 10 µM (CYP2C19) [%] | inhibition [7] [%] | inhibition at 10 µM (CYP2D6) [%] | inhibition [8] [%] | inhibition [9] [%] | solubility kinetic at 24 h [10] [µM] | Structure (SMILES) |
| --- | --- | --- | --- | --- | --- | --- | --- | --- | --- | --- | --- | --- | --- |
| < 25 | < 25 | 0.93 | 8.15 | < 25 | < 25 | < 25 | < 25 | < 25 | < 25 | < 25 | < 25 | 10 (≈ 4.74 µg/mL) | CS(=O)(=O)N1CCN(Cc2cc3c(N4CCOCC4)nc(-c4cnc(N)nc4)cn3n2)CC1 |
| < 25 | < 25 | 1.92 | 8.20 | < 25 | < 25 | < 25 | < 25 | < 25 | < 25 | < 25 | < 25 | 100 (≈ 47.5 µg/mL) | CS(=O)(=O)N1CCN(Cc2nc3c(N4CCOCC4)nc(-c4cnc(N)nc4)cn3n2)CC1 |
| < 25 | < 25 | 3.54 | 7.75 | < 25 | < 25 | < 25 | < 25 | < 25 | < 25 | < 25 | < 25 | 10 (≈ 4.75 µg/mL) | CS(=O)(=O)N1CCN(Cc2cn3nc(-c4cnc(N)nc4)nc(N4CCOCC4)c3n2)CC1 |
| < 25 | < 25 | 0.69 | 8.47 | < 25 | < 25 | < 25 | < 25 | < 25 | < 25 | < 25 | < 25 | 100 (≈ 50.9 µg/mL) | CS(=O)(=O)N1CCN(Cc2nc3c(N4CCOCC4)nc(-c4cnc(N)nc4)c(Cl)n3n2)CC1 |
